Rows were chosen to be rich in hits. Some 1.1% of all compounds tested hit in one or more screens of this group.
Thrombin inh = blocks human thrombin protease activity; P00734; 220,000 compounds, 0.26% hits; AID 1046; alpha-thrombin, Boc-VPR-AMC fluorogenic substrate cleavage; inhibition, % at 5 µM;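 active means inhibition at or above 40%; inactive means inhibition below 40%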;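 further: 0% = enzyme with no compound and 100% = wells without enzyme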
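System: Human alpha-thrombin protein | Medium: pH 7.5 Tris (50 mM) with NaCl 150 mM, Tween 20 0.05% | Times: Enzyme reaction carried out at room temperature | Detection: AMC fluorescence, 355/460 nm | Evaluation: Percent inhibition scaled between no-compound controls and no-enzyme blanks | Benchmarks: Enzyme without compound as high, wells lacking enzyme as low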
FXIa inh 1536 = blocks human coagulation factor XIa protease activity. P03951. purified FXIa, Boc-Glu-Ala-Arg-AMC fluorogenic substrate. inhibition, % at 5 µM. 220,000 compounds, 0.14% hits. AID 798;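 active means inhibition of at least 40%; inactive means inhibition below 40%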;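 further: fluorescence of freed AMC excited at 355 nm; 0% = enzyme without compound and 100% = no enzyme blank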
Furin inhibitor = human furin inhibition; inhibition, % at 20 µM or 30 µM; purified furin, fluorogenic substrate cleavage; P09958; 220,000 compounds, 0.061% hits; in the data active means inhibition above about 25%
FXIIa inh = blocks human coagulation factor XIIa protease activity | P00748 | 220,000 compounds, 0.3% hits | AID 800 | inhibition, % at 5 µM | purified FXIIa, Boc-QGR-AMC fluorogenic substrate, 2 h; in the data active means inhibition above about 40%;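 further: 0% = enzyme with no compound and 100% = blank without enzyme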
hK5 inh = blocks human kallikrein 5 protease activity. recombinant hK5, fluorogenic AMC substrate cleavage. inhibition, % at 5 µM. 210,000 compounds, 0.59% hits. AID 873;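 active means inhibition of 40% or more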;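 further: 0% = enzyme controls without compound and 100% = no-enzyme blanks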
Target sequence (Q9Y337 67-293 limits assumed): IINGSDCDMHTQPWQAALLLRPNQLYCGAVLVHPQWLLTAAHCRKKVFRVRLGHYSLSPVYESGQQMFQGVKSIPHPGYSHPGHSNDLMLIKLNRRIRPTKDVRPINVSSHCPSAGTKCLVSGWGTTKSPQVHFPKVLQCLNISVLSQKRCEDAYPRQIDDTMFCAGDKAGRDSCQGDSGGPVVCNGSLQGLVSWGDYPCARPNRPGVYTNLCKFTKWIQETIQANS
Starred values were filed as active, the others as inactive; . = no result shown; ! = not confirmed by another sample.

SMILES	Thrombin inh	FXIa inh 1536	Furin inhibitor	FXIIa inh	hK5 inh
CC(=O)Nc1cccc(-c2nc3ccccc3c(=O)o2)c1	8.2	9.2	-15.0	9.9	25.9
O=C(Nc1ccc(Cl)c(C(F)(F)F)c1)N1CCCC(O)C1 (stereo not given)	-2.9	3.4	24.2	42.0*	1.6
Cc1cc(=O)oc2ccc(OCC(=O)NCc3ccco3)cc12	-1.2	7.8	-17.1	18.6	2.6
O=c1c2ccccc2nc2n1CCC2	-2.1	4.4	-30.1	14.0	59.8*
CCCOc1ccc(OCCNC2CCCC2)cc1	23.2	38.3	-17.2	9.1	74.3*
COc1cc(S(=O)(=O)Nc2ncccc2C)c(OC)cc1Cl	-7.5	-9.8	28.5*	4.4	-10.7
O=C1c2ccccc2C(=O)N1CCCCN1CCN(CCCCN2C(=O)c3ccccc3C2=O)CC1	.	.	25.8*	.	.
CC1CCN(CCOc2ccc(Cl)c(Cl)c2)CC1	0.7	6.6	-22.4	9.8	-7.7
O=C(OCC(=O)C12CC3CC(CC(C3)C1)C2)c1cccnc1Cl	-8.1	4.6	-17.7	12.3	-22.8
Cc1cc(NC(=O)COC(=O)c2cccc(S(=O)(=O)N(C)C3CCCCC3)c2)no1	4.3	6.6	6.3	43.3*	9.3
COc1cc(C2C3C(=O)N(Cc4ccccc4)C(=O)C3ON2c2ccccc2)cc(OC)c1OC (stereo not given)	4.6	-2.1	-1.9	10.7	-10.3
COC(=O)c1ccccc1NC(=O)Nc1cc(C)ccn1	31.9	31.0	-5.5	41.4*	23.4
CSc1n[nH]c(NCc2ccc(C)cc2)n1	0.4	11.3	26.8*	17.3	-0.8
Cc1ccc2cc(CCNC(=O)c3ccc(C)c([N+](=O)[O-])c3)c(=O)[nH]c2c1	-5.2	2.4	-28.2	4.6	-14.8
COc1ccccc1CCc1nnc(CCC(=O)N(C)Cc2cccc3ncccc23)o1	-7.6	-5.8	-25.6	2.5	-3.3
COC(=O)CCCCCN1C(=O)/C(=C\c2ccncc2)SC1=S	-2.9	2.1	-17.2	6.5	-4.8
Cc1cc(=O)oc2cc(OCC(=O)NCc3ccco3)ccc12	19.4	2.7	-27.8	13.6	41.6*
O=C(NCc1ccccc1)NC(=O)c1ccncc1	3.5	3.0	-13.2	18.5	40.1*
Cc1cc(O)c2c(c1)C(=O)c1cccc(O)c1C2=O	-1.5	-3.2	-12.2	0.4	-5.7
COc1ccc(N(C(C)C(=O)NC2CCCCCC2)S(C)(=O)=O)cc1 (stereo not given)	28.3	3.1	1.6	12.9	61.8*
CCOC(=O)c1sc(NC(=O)CSc2nnc(Cc3ccccc3)o2)c(C(=O)OCC)c1C	12.4	9.0	-14.7	22.3	73.6*
O=C(Cn1nnc(-c2cccc(C(F)(F)F)c2)n1)N1CCOCC1	33.1	23.5	-19.2	16.6	50.9*
CCCCN1CCc2[nH]c(=S)[nH]c(=O)c2C1	-2.0	2.1	-16.8	10.7	-2.7
FC(F)(F)c1cccc(Cn2cnc(NC(=S)NCCc3ccccc3)n2)c1	-0.7	-2.9	-20.9	1.4	-8.0
CC1Oc2ccccc2C=C1/C=N/Nc1ccc(C(=O)O)cc1 (stereo not given)	-2.0	3.4	-15.8	11.1	5.4
SMILES	Thrombin inh	FXIa inh 1536	Furin inhibitor	FXIIa inh	hK5 inh
CCCc1nc2n[nH]c(N)c2c2c1CCCC2	-0.3	14.7	-11.8	16.3	-30.9
Cc1cc(C)cc(OCc2ccc(C(=O)NN)o2)c1	-9.4	3.0	-27.8	5.9	-3.6
C/C(=N\NC(=S)NCc1ccccc1)c1ccccc1	1.5	8.8	-20.1	14.2	-6.2
O=C(Cc1ccccc1)NC(NC(=S)Nc1cc(Cl)ccc1Cl)C(Cl)(Cl)Cl (stereo not given)	15.8	19.9	-23.0	103.2*	17.6
COc1ccc(S(=O)(=O)N(C)c2ccc(C(=O)N3CCCCC3)cc2)cc1OC	-0.2	2.8	-15.0	14.7	2.9
O=C(NC(NC(=S)Nc1cc(Cl)ccc1Cl)C(Cl)(Cl)Cl)c1ccco1 (stereo not given)	0.1	-2.3	-25.9	1.2	-0.8
COc1ccccc1NC(=O)CSc1nnnn1C	-1.0	33.1	-6.7	59.3*	6.6
COc1ccc2[nH]c3c(NCCN(C(C)C)C(C)C)ncnc3c2c1	1.3	7.3	-13.3	10.5	-62.2
O=C(O)c1cc(/C=N\O)ccc1OCc1ccccc1	7.5	2.5	-23.9	2.3	50.9*
Cc1ccccc1N1CCN(Cc2c[nH]c3ccccc23)CC1	0.9	20.2	-16.6	47.6*	4.3
O=C(Nc1ccccc1)NC1(C(=O)NCc2cccs2)CCCCC1	-8.4	-3.1	-9.6	10.1	-21.9
Cc1ccc(Nc2nc(N)[nH]c(=O)c2N=O)cc1	-3.6	-0.3	-7.5	1.6	-2.3
CCOc1ccc(OCC)c(NC(=O)C2CCCN(S(=O)(=O)c3cnc[nH]3)C2)c1 (stereo not given)	40.3*	8.7	-36.4	4.8	11.2
Cc1ccccc1-n1cc(-c2ccc(Br)cc2)nc1SCC(N)=O	19.3	28.5	2.8	15.9	46.1*
CSc1nc(Sc2ccccc2)c2ccccc2n1	9.2	2.2	-18.6	3.1	-18.2
CC(C)=CCC/C(C)=C/C(N)=O	-8.1	3.8	-30.1	6.1	-6.8
Cc1ccc(C2(c3noc(CN(C)Cc4cccnc4)n3)CCCC2)cc1	2.5	2.8	-21.0	4.0	.
Cc1noc(C)c1C(=O)Nc1sc(C)c(-c2ccccc2)c1C#N	2.2	-9.5	-13.2	-4.8	-15.3
Cc1nn(C)c(C)c1S(=O)(=O)N1CCC(C(=O)NCCC2=CCCCC2)CC1	41.8*	6.6	-37.0	40.6*	65.4*
CCOC(=O)CSc1n[nH]c(NC(=O)CC)n1	1.3	-2.8	-11.1	4.6	.
COc1cc(C2Nc3cccc4cccc(c34)N2)cc(OC)c1O	0.6	1.4	-14.2	9.4	9.3
COc1cc(NC(=O)c2cccc(C)c2)c(Cl)cc1[N+](=O)[O-]	0.2	2.3	-19.5	11.9	-10.9
COc1ccc(S(=O)(=O)Nc2ccc(CC#N)cc2)cc1	14.8	7.2	-21.7	33.5	43.3*
O=C(c1ccc2c(=O)n3c(nc2c1)CCCCC3)N1CCN(Cc2ccccc2)CC1	-8.0	-6.8	-16.0	-3.8	-13.9
CCNc1nc(NCC)nc(OCCNS(=O)(=O)c2cc(C)ccc2C)n1	33.7	20.3	-10.0	0.4	52.6*
C=CCn1c(SCC(=O)c2ccc(Cl)cc2)nnc1-c1ccc2c(c1)OCO2	0.1	5.1	-7.0	10.4	-8.5
O=C(COC(=O)c1cc(-c2ccco2)nc2ccccc12)NCc1ccccc1	1.9	-2.2	-12.9	22.4	-50.7
COc1ccc(C(=O)OCC(=O)N2CCCC2=O)c(OC)c1	-4.9	-1.8	-17.3	5.6	-1.7
CCN1CCS/C1=C/C=C/C1=[N+](CC)CCS1	-3.7	9.3	38.3*	15.9	-11.6
